The results in this text go back to ChEMBL document CHEMBL4261606, “Inhibition of LDL oxidation and inflammasome assembly by nitroaliphatic derivatives. Potential use as anti-inflammatory and anti-atherogenic agents” (Eur J Med Chem, 2018).

The source made the active and inactive calls. The calls are words filed in the database; no cut-off is given here.

Data set [1] in a line: Antioxidant activity assessed as trolox equivalent of AAPH-induced peroxyl radical scavenging activity at 1.3 to 13 uM up to 140 mins by ORAC-FL assay. It is filed as functional. In outline:
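ORAC: fluorescein (7.5 nM) decay (ex 485/em 512 nm) followed 140 min at 37 °C. Peroxyl radicals came from 30 mM AAPH in 75 mM phosphate pH 7.4 with 100 µM DTPA, compounds at 1.3-13 µM. Curves normalised to initial fluorescence, and net AUC versus concentration compared with Trolox standard (1.5-24 µM). Three independent determinations, mean ± SD.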

Data set [2] has as its system Plasma. The data set can be described thus: Inhibition of AAPH-induced oxidation of human plasma derived LDL assessed as time of delay for initiation of propagation phase by measuring rate of oxygen consumption at 20 uM added before AAPH addition by high-resolution oxygen electrode.
In data set [3] the test system is Plasma. The data set can be described thus: Inhibition of AAPH-induced oxidation of human plasma derived LDL assessed as reversal of rate of oxygen consumption at 20 uM added after beginning of propagation phase by high-resolution oxygen electrode.
Data set [4] is filed under the species Mus musculus. The data set can be described thus: Antiinflammatory activity in mouse […] cells assessed as reduction in INF-gamma/LPS-induced IL-1beta expression at 5 uM preincubated for 1 hr followed by INF-gamma/LPS addition for 4 hrs by Western blot analysis. It is filed as functional, cell-based. The procedure, abridged: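 Confluent J774 monolayers preincubated 1 h with compound at 5 µM, then stimulated 4 h at 37 °C, 5% CO₂ with IFN-γ 400 U/mL plus Salmonella enterica LPS 8 µg/mL. Whole-cell lysates resolved by 15% SDS-PAGE and immunoblotted with rabbit anti-IL-1β and Alexa Fluor 680 secondary. Bands quantified by densitometry, with loading checked on paired colloidal-blue gels. Three independent experiments, one-way ANOVA.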

For data set [5], the species on record is Mus musculus. The data set can be described thus: Antiatherogenic activity in mouse […] cells assessed as foam cell formation by measuring ox-LDL internalization at 2.5 to 5 uM preincubated for 1 hr followed by ox-LDL Dil addition for 4 hrs by Hoechst 3342-staining based fluorescence assay. It is filed as functional. In outline:
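J774 murine macrophages in DMEM with 10% FBS at 80% confluence (~2×10⁵ cells/well) preincubated 1 h with compound (0.3-5 µM range in plate-reader format). DiI-labelled Cu²⁺-oxidised LDL (10 µg/mL) then added for 4 h at 37 °C, 5% CO₂. Cells washed, nuclei stained with Hoechst 3342 (10 µg/mL, 10 min). Read-out is DiI (549/565 nm) to Hoechst (352/461 nm) fluorescence ratio.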

A short description of data set [6]: Cytotoxicity in mouse […] cells assessed as change in cell survival at 0.3 to 5 uM after 2 to 24 hrs by MTT assay. It is filed as cell-based. The procedure, abridged:
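Confluent J774 cells exposed to compounds in DMEM at 37 °C, 5% CO₂ for 2 h and for 24 h. MTT (0.1 mg/mL in DPBS) then added for 3 h at 37 °C. Formazan dissolved in DMSO/glycine buffer pH 10.5 and absorbance read at 560 nm, with vehicle as reference.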
(Tetrazolium dyes change colour on reduction, which living cells bring about.)

For `O=[N+]([O-])/C=C\c1ccc(Br)cc1`, the Activity in data set [1] worked out at 0.44 equiv.
As for `O=[N+]([O-])/C=C\c1ccc(Cl)cc1`, the Activity in data set [1] is 0.44 equiv.
Same read-out and setting: then `O=[N+]([O-])/C=C\c1cccs1`, with 0.43 equiv; and `C/C(=C/c1cccs1)[N+](=O)[O-]`, with 0.54 equiv; and `COc1ccc(/C=C(/C)[N+](=O)[O-])cc1`, with 0.46 equiv.
`CC(Cc1ccc(N(C)C)cc1)[N+](=O)[O-]` (stereo unspecified): in the data set with Plasma [2], the Time is given as 30 min. Moreover, the inhibition entry with Plasma [3] was “Active”. In addition, in the data set listed under Mus musculus [4], the outcome was Active. In addition, in data set [1], the Activity turned out to be 10 equiv.
Turning to `CN(C)c1ccc(CC[N+](=O)[O-])cc1`, in the data set on Plasma [2], the Time is greater than 40 min. Besides, the inhibition result in the data set with Plasma [3] was “Active”. Besides, the result in the data set listed under Mus musculus [4] was Active. Further, the Activity in data set [1] is 13 equiv.
With `CSc1ccc(/C=C\[N+](=O)[O-])cc1`, the Activity in data set [1] amounted to 3.5 equiv.
In the case of `CC(=O)Nc1ccc(CC[N+](=O)[O-])cc1`, in data set [1], the Activity came to 0.26 equiv.
In the case of `COc1ccc(/C=C\[N+](=O)[O-])cc1`, the Activity in data set [1] worked out at 0.46 equiv.
For `C/C(=C/c1ccc(Br)cc1)[N+](=O)[O-]`, the Activity in data set [1] was found to be 0.45 equiv.
Same read-out and setting: then `O=[N+]([O-])/C=C\c1ccc2c(c1)OCO2`, with 0.72 equiv; and `CSc1ccc(CC[N+](=O)[O-])cc1`, with 2.8 equiv; and `C/C(=C/c1ccccc1)[N+](=O)[O-]`, with 0.37 equiv.
On to `C/C(=C/c1ccc(Cl)cc1)[N+](=O)[O-]`, for which, in data set [1], the Activity was 0.39 equiv.
Same read-out and setting: to `C/C(=C/c1ccc2c(c1)OCO2)[N+](=O)[O-]` belongs 1.6 equiv; to `CC(=O)Nc1ccc(/C=C\[N+](=O)[O-])cc1`, 0.63 equiv.
For the compound `CN(C)c1ccc(/C=C\[N+](=O)[O-])cc1`, in the data set with Plasma [2], the Time is 20 min. The inhibition result with Plasma [3] was “inactive”. The result in the data set filed under Mus musculus [4] was Active. In the data set filed under Mus musculus [5], the outcome was inactive. The Activity was 4.2 equiv in data set [1] and “Non-Toxic” in data set [6].
For `C/C(=C/c1ccc(N(C)C)cc1)[N+](=O)[O-]`, in the data set on Plasma [2], the Time stood at 20 min. Also, the inhibition entry in the data set on Plasma [3] is “inactive”. In addition, the result in the data set filed under Mus musculus [4] was Active. Also, the outcome in the data set filed under Mus musculus [5] was inactive. The Activity was 5.4 equiv in data set [1] and “Non-Toxic” in data set [6].
Regarding `O=[N+]([O-])/C=C\c1ccccc1`, the Activity in data set [1] was 0.29 equiv.
